Rows were chosen to be rich in hits. Some 1.7% of all compounds tested hit in one or more screens of this group.
Dynein transport: blocks dynein driven cargo transport along microtubules. z-score, hits read low. 220,000 tested, 0.47% active. AID 1381. 3617.4 mouse cells, GR-EGFP nuclear translocation imaging; test concentration mostly 20 µM; stimulated with dexamethasone, 1 µM; hits give low values;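 active = plate z-score of nuclear minus cytoplasmic receptor signal below a set negative limit, without overly bright fluorescence or cell loss, cut at about -3.5 in these data, passing the limit was not always enough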;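 note: z-score of nuclear minus cytoplasmic ring GR-EGFP intensity difference per well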
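medium = tetracycline-free induction medium containing charcoal-stripped FBS | also added = 1.0 µM final dexamethasone stimulus | schedule = 48 h induction, 1 h compound, 30 min dex at 37 °C | technique = fixed, Hoechst-stained cells imaged at 10x for EGFP | measure = GR-EGFP nuclear translocation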
EP2 antag: inhibitors of human EP2 prostaglandin E2 receptor | 260,000 tested, 0.52% active | inhibition, % at 25 µM | C6 glioma cells expressing human EP2, cAMP TR-FRET; cells stimulated with saturating PGE2 | P43116 | AID 1422;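 active = percent inhibition above 40 after rounding to a whole number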;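 note: rat C6 glioma host cells with rolipram phosphodiesterase inhibitor present; the protocol text gives 20 µM as final concentration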
Target sequence (P43116 whole entry, looked up): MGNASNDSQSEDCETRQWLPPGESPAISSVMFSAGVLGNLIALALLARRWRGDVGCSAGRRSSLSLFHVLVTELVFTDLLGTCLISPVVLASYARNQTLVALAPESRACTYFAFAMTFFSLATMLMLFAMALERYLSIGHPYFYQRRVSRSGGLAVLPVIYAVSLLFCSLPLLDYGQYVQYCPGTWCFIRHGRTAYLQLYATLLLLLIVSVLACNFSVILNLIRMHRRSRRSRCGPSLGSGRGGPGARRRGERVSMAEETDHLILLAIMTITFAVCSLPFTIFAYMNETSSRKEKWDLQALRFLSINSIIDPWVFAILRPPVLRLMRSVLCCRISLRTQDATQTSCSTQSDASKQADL
EP2 mod: modulators of human EP2 prostaglandin E2 receptor; induction, % at 25 µM; 260,000 tested, 0.83% active; P43116; AID 940; EP2-expressing cells, cAMP HTRF FRET, PGE2 co-stimulation;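 active = compounds whose cAMP rise, as percent of the full-agonist control response, exceeds 60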;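 note: rat C6 glioma line stably carrying human EP2 under a CMV promoter; the protocol text gives 20 µM as final concentration; 100% = response of wells given 1 µM PGE2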
Hsp70 act: Hsp70 transcriptional activation, primary screen. AID 1203. 200,000 tested, 0.04% active. HeLa Hsp70 promoter luciferase reporter, luminescence; scaled: vehicle 0, proteasome-inhibitor control 100%. activation, % at 10 µM;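 active = activation above the mean across all tested compounds plus 3 SD, cutoff set per campaign, cut at about 5.5% in these data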;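 note: 100% = MG132 at 30 µM as the positive control and 0% = DMSO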
EP2 confirm: human EP2 receptor cAMP induction, negative in counter-screens | 1,300 tested, 47% active | calls only at 20 µM (by protocol) | C6 glioma EP2 cells, cAMP HTRF induction; plus low (about EC15) PGE2 agonist | shares compounds with EP2 mod;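 active = cAMP induction above 50% in the main assay while under 30% in all four parallel counter assays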;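 note: rat C6 glioma cells stably expressing human EP2 receptor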
Numbers without * were called inactive; i = inactive; nt = no result given; + = active, no number.

SMILES	Dynein transport	EP2 antag	EP2 mod	Hsp70 act	EP2 confirm
C=CCOc1ccccc1CNc1cccc(F)c1	-0.78	10	72*	0	i
CCCSc1nc(N2CCCC2)c2c(c1C#N)CC(C)(C)OC2	0.43	11	66*	0	+
COc1cccc2[nH]c3c(N4CCCC(C)C4)ncnc3c12 (configuration not stated)	0.12	6	94*	0	+
CCOC(=O)C1=C(NC(=O)CSc2ccccn2)SC2CCCC12 (configuration not stated)	nt	5	55	nt	nt
C[C@@H]1CN(Cc2ccco2)[C@H](C)CN1CC(=O)Nc1nc2c(s1)CCCC2	nt	nt	-9	nt	nt
CCOC(=O)CSc1nc2c(sc(=S)n2-c2ccc(OCC)cc2)c(=O)[nH]1	-0.69	14	55	0	nt
COc1ccc(N(CC(=O)N2CCCCC2)S(=O)(=O)c2ccc(F)cc2)cc1	nt	10	-8	nt	nt
O=C(Cc1ccc(Br)cc1)Nc1ccccc1Sc1ccccc1	-0.083	0	68*	0	+
Fc1ccc(CSc2ncnc3sc4c(c23)CCCC4)cc1	-0.0093	6	40	0	nt
c1ccc(-n2nnnc2Cc2nnnn2-c2ccccc2)cc1	0.45	1	-12	0	nt
CCCCCCn1c(SCC(C)C)nc2c1c(=O)[nH]c(=O)n2C	-0.77	9	67*	0	i
COc1ccc(C(=O)O)cc1Cn1cccn1	nt	11	-53	nt	nt
CCOP(=O)(c1ccccc1)c1nc(-c2ccccc2Cl)oc1N1CCCCC1 (configuration not stated)	1.8	6	71*	0	+
CCOC(=O)c1c(N)nn(C(=O)C(C)(C)C)c1-c1ccccc1	-0.23	3	78*	0	+
CN(C)S(=O)(=O)c1ccc(S(=O)(=O)N2CCC(Cc3ccccc3)CC2)cc1	nt	8	10	nt	nt
O=C(O)CSc1ncnc2sc3c(c12)CCC3	0.36	8	16	0	nt
CCC(c1nnnn1C1CCCC1)N(CCN1CCOCC1)Cc1cc2cc(C)ccc2[nH]c1=O (configuration not stated)	nt	5	-2	nt	nt
Cc1cc2nc(-c3ccc(SCC(=O)N4CCOCC4)nc3)[nH]c2cc1C	0.59	13	-10	0	nt
Fc1ccccc1-c1nc(-c2ccc(Cl)cc2)no1	2.9	0	nt	0	nt
CN(C)c1nccc(N(Cc2ccccc2)Cc2ccccc2)c1C#N	-0.47	8	68*	0	+
CCOc1ccc(S(=O)(=O)N2CCN(C)CC2)cc1C	nt	6	-5	nt	nt
COc1ccc(CNCc2cc3c(C)nn(-c4ccccc4)c3[nH]c2=O)cc1OC	nt	14	-41	nt	nt
CCOC1(OCC)C(c2ccc(N)cc2)C(C#N)(C#N)C1(OCC)OCC (configuration not stated)	-0.54	7	76*	0	+
CCOc1ccc(-c2csc3ncn(CC(=O)Nc4ccccc4OC)c(=O)c23)cc1	nt	5	13	nt	nt
CCSc1ccccc1C(=O)n1nnc2ccccc21	-4*	4	68*	0	i
SMILES	Dynein transport	EP2 antag	EP2 mod	Hsp70 act	EP2 confirm
O=C(COc1ccccc1)Nc1ccccc1Oc1ccccc1	-0.17	4	72*	0	+
COc1ccc2c(c1)C(=O)/C(=C/C=C/c1ccccc1)CC2	-0.5	11	19	0	nt
CC1CCN(c2ccccc2NC(=O)c2ccc(C#N)cc2F)CC1	-0.43	10	59	0	+
C=CCSc1nc2ccccc2c(=O)n1Cc1ccccc1	-0.75	10	72*	0	+
CCOC1(OCC)C(c2ccc(Cl)cc2)C(C#N)(C#N)C1(OCC)OCC (configuration not stated)	-1.2	nt	33	0	nt
CCCC(c1nnnn1C1CCCC1)N(Cc1cc2cc(OCC)ccc2[nH]c1=O)C1CCCC1 (configuration not stated)	nt	10	31	nt	nt
O=[N+]([O-])c1ccc(N2CCOCC2)cc1O	-0.16	9	-14	nt	nt
COc1ccc(C(=O)Nc2ccccc2N2CCCCC2)cc1[N+](=O)[O-]	-1.6	5	52	0	+
CCOCc1cc(CN2CCc3onc(-c4ccc(F)c(F)c4)c3C2)ccc1OC	nt	9	-17	nt	nt
C=CCOc1ccccc1CNc1ccccc1C	-0.46	7	81*	0	+
CCOC(=O)c1cnc2c(c(C)nn2C)c1Oc1ccc(Cl)cc1	0.41	3	67*	0	+
COC(=O)CSc1nc(Cc2ccccc2)nc2ccccc12	-1.1	13	67*	0	+
Clc1ccc(CN2CCCCCCC2)cc1	-0.22	7	20	0	nt
CCOC(=O)c1c(-c2cccs2)csc1NC(=O)CN1CCOCC1	-1.2	11	69*	-1	i
Clc1ccc(-c2nn3c(-c4ccccc4)nnc3s2)cc1	1.5	5	73*	0	+
Cc1cc(SCCC(=O)O)nc2c(C)cccc12	0.78	12	82*	0	i
CCOC(=O)c1c(NC(=O)CSc2ncnc3[nH]ncc23)sc2c1CCC(C)C2 (configuration not stated)	-0.7	7	66*	0	i
N#CCSc1nc2sc3c(c2c(=O)n1C1CCCCC1)CCCC3	1.3	16	73*	0	+
Nc1nc2c(nc(Br)n2C2OC3COP(=O)(O)O[C@@H]3C2O)c(=O)[nH]1 (some centres not stated)	nt	10	11	nt	nt
CC1=CC(C)(C)N2C(=O)C3(SCC(=O)N3c3ccc(F)cc3)c3cc(C)cc1c32 (configuration not stated)	-0.64	3	76*	0	+
COc1ccccc1C(=O)NC(=S)Nc1cc(C(=O)O)ccc1C	-0.13	12	72*	0	+
CC(C)c1nc2sc3c(NCc4ccccc4)ncnc3c2c2c1COC(C)(C)C2	0.16	7	38	0	nt
Cc1ccc2[nH]c3c(N4CCc5ccccc5C4)ncnc3c2c1	-0.61	28	-76	0	nt
COc1ccc2[nH]c3c(NCCN(C(C)C)C(C)C)ncnc3c2c1	-0.43	7	-23	0	nt
CCN(CCO)c1ncnc2c1sc1nc(C(C)C)c3c(c12)CC(C)(C)OC3	-0.091	15	79*	0	i
SMILES	Dynein transport	EP2 antag	EP2 mod	Hsp70 act	EP2 confirm
CCCN1C(=O)/C(=C/c2ccc3c(c2)OCO3)NC1=S	-0.68	4	-33	0	nt
CN(Cc1ccccc1)c1nc2c(c(=O)[nH]c(=O)n2C)n1Cc1ccccc1Cl	0.91	3	77*	0	+
O=C(O)COc1cccc(NC(=O)c2ccccc2)c1	0.011	7	96*	0	+
O=C(COc1ccccc1)Nc1ccccc1N1CCN(c2ccccc2)CC1	-0.74	8	73*	0	+
C=CCNC(=O)[C@@H]1C=CCN1C(=O)c1ccc(OC)cc1	nt	0	-9	nt	nt
O=C(/C(=C/O)N=Nc1ccccc1)c1cccs1	-0.63	4	81*	0	+
Cc1cccc(C2(O)CCN(CC(O)c3ccc(F)cc3)CC2)c1 (configuration not stated)	nt	5	-51	nt	nt

Source: PubChem BioAssay
